These results are taken from ChEMBL document CHEMBL4819066, “Repurposing primaquine as a polyamine conjugate to become an antibiotic adjuvant” (Bioorg Med Chem, 2021).

A value given as a limit tells only on which side of the number the result lay.

One test concerns Staphylococcus aureus. Briefly: Antibacterial activity against methicillin-resistant Staphylococcus aureus ATCC 43300 assessed as reduction in microbial growth after 18 hrs by resazurin dye based assay. It is filed as functional. The method, boiled down:
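Overnight culture at 37 °C, diluted 40-fold in MHB and grown 1.5-2 h to mid-log. Inoculum 5 × 10^5 CFU/mL. Two-fold serial dilutions, final 0.008-32 µg/mL, in duplicate. […] Vancomycin served as the Gram-positive standard.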
(Alamar Blue is a resazurin reagent that responds to reducing activity.)

The subject of test [1] is Pseudomonas aeruginosa. Briefly: Antibacterial activity against Pseudomonas aeruginosa ATCC 27853 assessed as reduction in microbial growth after 18 hrs by resazurin dye based assay. It is filed as functional. The method, boiled down: (§1)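 Bacteria grown overnight at 37 °C in LB, NB or MHB, diluted 40-fold into MHB and grown 1.5-2 h to mid-log phase. Inoculum 5 × 10^5 CFU/mL (final), 2-fold serial dilutions, final range 0.008-32 µg/mL, in duplicate. […] Colistin as positive control, Z'-factor >0.4 for plate QC.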

The next test has as its system Escherichia coli. Nature of the test: Antibacterial activity against Escherichia coli ATCC 25922 assessed as reduction in microbial growth after 18 hrs by resazurin dye based assay. The format is functional. The method, boiled down:
as §1

Another test deals with Klebsiella pneumoniae. Nature of the test: Antibacterial activity against Klebsiella pneumoniae ATCC 700603 assessed as reduction in microbial growth after 18 hrs by resazurin dye based assay. The format is functional. The method, boiled down:
as §1

A further test concerns Acinetobacter baumannii. Nature of the test: Antibacterial activity against Acinetobacter baumannii ATCC 19606 assessed as reduction in microbial growth after 18 hrs by resazurin dye based assay. The format is functional. Conditions: ATCC 19606 = CIP 70.34 = JCM 6841. In short, it runs like this:
as §1

In the next test the test system is Cryptococcus neoformans. Briefly: Antifungal activity against Cryptococcus neoformans ATCC 208821 assessed as reduction in microbial growth after 36 hrs by resazurin dye based assay. It is filed as functional. The method, boiled down: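 Yeast grown 3 days on YPD agar at 30 °C and diluted in YNB broth to 2.5 × 10^3 CFU/mL. Compounds at 0.008-32 µg/mL final, 2-fold dilutions, in duplicate. After 36 h at 35 °C without shaking, resazurin added at 0.006% final for a further 3 h; MIC read as absorbance at OD570-600. Fluconazole as positive control.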

Test [2] has as its system Pseudomonas aeruginosa. Briefly: Potentiation of doxycycline-induced antibacterial activity against Pseudomonas aeruginosa ATCC 27853 assessed as complete reduction in visible microbial growth after 18 hrs in presence of 4.5 uM doxycycline by two fold serial dilution method. The format is functional. In short, it runs like this:
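Adjuvant test by broth dilution: inoculum 5 × 10^5 CFU in 200 µL MHB. Two-fold serial dilutions of each derivative were given with doxycycline fixed at 2 µg/mL. After 18 h at 37 °C, the value recorded was the lowest adjuvant concentration giving complete absence of visible growth. Three independent repeats.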

The next test deals with Candida albicans. Nature of the test: Antifungal activity against Candida albicans ATCC 90028 assessed as reduction in microbial growth after 36 hrs by absorbance at OD530. The settings on record: ATCC 90028, 36 h.

What is called MIC is the smallest concentration in the dilution series that meets the test's criterion for growth inhibition. With `O=C(CCC(=O)Nc1cccc2cccnc12)NCCCNCCCCCCNCCCNC(=O)CCC(=O)Nc1cccc2cccnc12`, the MIC in the test with Staphylococcus aureus was 17.6 µM; in the test with Pseudomonas aeruginosa [1] it was over 35.1 µM; with Escherichia coli, over 35.1 µM; in the test with Klebsiella pneumoniae, over 35.1 µM; with Acinetobacter baumannii, over 35.1 µM; in the test on Cryptococcus neoformans, over 35.1 µM. Besides, the minimum inhibitory concentration (MIC) was 100 µM in the test on Pseudomonas aeruginosa [2] and over 35.1 µM in the test with Candida albicans.

As for `COc1cc(NC(=O)CCC(=O)NCCCNCCCCNCCCNC(=O)CCC(=O)Nc2cc(OC)cc3cccnc23)c2ncccc2c1`, the MIC in the test with Staphylococcus aureus, with Pseudomonas aeruginosa [1], in the test on Escherichia coli, with Klebsiella pneumoniae, with Acinetobacter baumannii and in the test on Cryptococcus neoformans was over 33.9 µM throughout. Besides, the results for the MIC in the test on Pseudomonas aeruginosa [2] and in the test with Candida albicans were 200 µM and over 33.9 µM, respectively.

For `O=C(CCC(=O)Nc1cccc2cccnc12)NCCCNCCCCCCCNCCCNC(=O)CCC(=O)Nc1cccc2cccnc12`, the MIC with Staphylococcus aureus, in the test on Pseudomonas aeruginosa [1], in the test with Escherichia coli, in the test with Klebsiella pneumoniae, in the test on Acinetobacter baumannii and in the test with Cryptococcus neoformans was over 34.6 µM throughout. For the same compound, the results for the minimum inhibitory concentration (MIC) in the test on Pseudomonas aeruginosa [2] and with Candida albicans were 200 µM and over 34.6 µM, respectively.

Regarding `O=C(CCC(=O)NCc1ccccn1)NCCCNCCCCNCCCNC(=O)CCC(=O)NCc1ccccn1`, the minimal inhibitory concentration (MIC) in the test on Staphylococcus aureus, in the test with Pseudomonas aeruginosa [1], with Escherichia coli, with Klebsiella pneumoniae, with Acinetobacter baumannii and in the test on Cryptococcus neoformans was over 39.5 µM each time. In addition, the MIC with Pseudomonas aeruginosa [2] was 617 µM; in the test on Candida albicans, over 39.5 µM.

In the case of `O=C(CCC(=O)Nc1ccc2ccccc2n1)NCCCNCCCCCCCCCCNCCCNC(=O)CCC(=O)Nc1ccc2ccccc2n1`, the minimum inhibitory concentration (MIC) in the test with Staphylococcus aureus, with Pseudomonas aeruginosa [1], with Escherichia coli, in the test on Klebsiella pneumoniae, in the test with Acinetobacter baumannii and in the test with Cryptococcus neoformans was over 33.1 µM in each case. Moreover, the minimum inhibitory concentration (MIC) in the test with Pseudomonas aeruginosa [2] was 517 µM; in the test on Candida albicans, over 33.1 µM.

For the compound COLISTIN, the minimum inhibitory concentration (MIC) was 0.2 µM in the test on Pseudomonas aeruginosa [1], 0.1 µM in the test with Escherichia coli, 0.2 µM in the test on Klebsiella pneumoniae and 0.2 µM with Acinetobacter baumannii.

As to `COc1cc(NC(=O)CCC(=O)NCCCNCCCCCCCNCCCNC(=O)CCC(=O)Nc2cc(OC)cc3cccnc23)c2ncccc2c1`, the MIC with Staphylococcus aureus, in the test on Pseudomonas aeruginosa [1], in the test on Escherichia coli, with Klebsiella pneumoniae, with Acinetobacter baumannii and with Cryptococcus neoformans was over 32.5 µM throughout. The MIC was 300 µM in the test on Pseudomonas aeruginosa [2] and over 32.5 µM in the test with Candida albicans.

For `C[C@H]1c2cccc(O)c2C(=O)C2=C(O)[C@]3(O)C(=O)C(C(N)=O)=C(O)[C@@H](N(C)C)[C@@H]3[C@@H](O)[C@@H]21` [DOXYCYCLINE], the MIC in the test on Pseudomonas aeruginosa [1] is over 45 µM.

On to `O=C(CCC(=O)Nc1ccc2ccccc2n1)NCCCNCCCCNCCCNC(=O)CCC(=O)Nc1ccc2ccccc2n1`, for which the minimal inhibitory concentration (MIC) with Staphylococcus aureus, in the test on Pseudomonas aeruginosa [1], with Escherichia coli, in the test on Klebsiella pneumoniae, in the test on Acinetobacter baumannii and in the test on Cryptococcus neoformans was over 36.2 µM each time. In addition, the minimal inhibitory concentration (MIC) in the test with Pseudomonas aeruginosa [2] was 566 µM; in the test with Candida albicans, over 36.2 µM.

As to `O=C(CCC(=O)Nc1cccc2ncccc12)NCCCNCCCCCCCCCCNCCCNC(=O)CCC(=O)Nc1cccc2ncccc12`, the minimal inhibitory concentration (MIC) in the test on Staphylococcus aureus, in the test with Pseudomonas aeruginosa [1], in the test with Escherichia coli, with Klebsiella pneumoniae, in the test on Acinetobacter baumannii and in the test on Cryptococcus neoformans was over 33.1 µM in each case. For the same compound, the MIC with Pseudomonas aeruginosa [2] is 517 µM; in the test with Candida albicans, over 33.1 µM.

As for `CN[C@H](CC(C)C)C(=O)N[C@H]1C(=O)N[C@@H](CC(N)=O)C(=O)N[C@H]2C(=O)N[C@H]3C(=O)N[C@H](C(=O)N[C@H](C(=O)O)c4cc(O)cc(O)c4-c4cc3ccc4O)[C@H](O)c3ccc(c(Cl)c3)Oc3cc2cc(c3O[C@@H]2O[C@H](CO)[C@@H](O)[C@H](O)[C@H]2O[C@H]2C[C@](C)(N)[C@H](O)[C@H](C)O2)Oc2ccc(cc2Cl)[C@H]1O` [VANCOMYCIN], the minimal inhibitory concentration (MIC) in the test on Staphylococcus aureus was 0.7 µM.

In the case of `COc1cc(NC(=O)CCC(=O)NCCCNCCCCCCNCCCNC(=O)CCC(=O)Nc2cc(OC)cc3cccnc23)c2ncccc2c1`, the minimum inhibitory concentration (MIC) in the test on Staphylococcus aureus, with Pseudomonas aeruginosa [1], in the test on Escherichia coli, in the test on Klebsiella pneumoniae, with Acinetobacter baumannii and with Cryptococcus neoformans was over 33 µM each time. In addition, the MIC in the test on Pseudomonas aeruginosa [2] is 300 µM; in the test on Candida albicans, over 33 µM.

Take `COc1cc(NC(=O)CCC(=O)NCCCNCCCCCCCCNCCCNC(=O)CCC(=O)Nc2cc(OC)cc3cccnc23)c2ncccc2c1`: the MIC in the test with Staphylococcus aureus, in the test on Pseudomonas aeruginosa [1], in the test with Escherichia coli, with Klebsiella pneumoniae, in the test with Acinetobacter baumannii and in the test with Cryptococcus neoformans was over 32 µM in each case. In addition, the MIC in the test with Pseudomonas aeruginosa [2] is 300 µM; in the test on Candida albicans it was over 32 µM.

As to `O=C(CCC(=O)Nc1cccc2ncccc12)NCCCNCCCCNCCCNC(=O)CCC(=O)Nc1cccc2ncccc12`, the minimal inhibitory concentration (MIC) in the test with Staphylococcus aureus, in the test on Pseudomonas aeruginosa [1], with Escherichia coli, with Klebsiella pneumoniae, in the test on Acinetobacter baumannii and in the test with Cryptococcus neoformans was over 36.2 µM in each case. Besides, the figures for the minimum inhibitory concentration (MIC) with Pseudomonas aeruginosa [2] and with Candida albicans were 300 µM and over 36.2 µM, respectively.

`OC(Cn1cncn1)(Cn1cncn1)c1ccc(F)cc1F` [FLUCONAZOLE]: the minimum inhibitory concentration (MIC) is 26 µM in the test on Cryptococcus neoformans and 0.4 µM in the test with Candida albicans.

With `O=C(CCC(=O)Nc1cccc2cccnc12)NCCCNCCCCNCCCNC(=O)CCC(=O)Nc1cccc2cccnc12`, the MIC in the test with Staphylococcus aureus, in the test with Pseudomonas aeruginosa [1], with Escherichia coli, in the test with Klebsiella pneumoniae, with Acinetobacter baumannii and in the test with Cryptococcus neoformans was over 36.2 µM in each case. The results for the MIC with Pseudomonas aeruginosa [2] and in the test on Candida albicans were 566 µM and over 36.2 µM, respectively.

With `O=C(CCC(=O)Nc1ccc2ncccc2c1)NCCCNCCCCCCCCCCNCCCNC(=O)CCC(=O)Nc1ccc2ncccc2c1`, the minimum inhibitory concentration (MIC) in the test on Staphylococcus aureus, in the test with Pseudomonas aeruginosa [1], in the test with Escherichia coli, with Klebsiella pneumoniae, in the test on Acinetobacter baumannii and in the test on Cryptococcus neoformans was over 33.1 µM in each case. The MIC is 517 µM in the test with Pseudomonas aeruginosa [2] and over 33.1 µM with Candida albicans.

Consider `O=C(CCC(=O)Nc1cccc2cccnc12)NCCCNCCCCCCCCNCCCNC(=O)CCC(=O)Nc1cccc2cccnc12`, for which the minimal inhibitory concentration (MIC) in the test on Staphylococcus aureus, with Pseudomonas aeruginosa [1], in the test on Escherichia coli, in the test with Klebsiella pneumoniae, in the test with Acinetobacter baumannii and with Cryptococcus neoformans was over 34.1 µM each time. Moreover, the minimal inhibitory concentration (MIC) is 200 µM with Pseudomonas aeruginosa [2] and over 34.1 µM in the test on Candida albicans.

With `O=C(CCC(=O)NCc1cccnc1)NCCCNCCCCCCCCCCNCCCNC(=O)CCC(=O)NCc1cccnc1`, the MIC with Staphylococcus aureus, in the test on Pseudomonas aeruginosa [1], with Escherichia coli, in the test on Klebsiella pneumoniae, with Acinetobacter baumannii and with Cryptococcus neoformans was over 35.8 µM throughout. For the same compound, the MIC was 559 µM in the test with Pseudomonas aeruginosa [2] and over 35.8 µM in the test on Candida albicans.

`COc1cc(NC(=O)CCC(=O)NCCCNCCCCCCCCCCNCCCNC(=O)CCC(=O)Nc2cc(OC)cc3cccnc23)c2ncccc2c1`: the MIC with Staphylococcus aureus was 3.9 µM; in the test with Pseudomonas aeruginosa [1], over 31.2 µM; with Escherichia coli, over 31.2 µM; in the test on Klebsiella pneumoniae, over 31.2 µM; in the test on Acinetobacter baumannii, over 31.2 µM; in the test with Cryptococcus neoformans it was over 31.2 µM. Also, the MIC in the test on Pseudomonas aeruginosa [2] is 300 µM; in the test on Candida albicans, over 31.2 µM.

For `O=C(CCC(=O)NCc1cccnc1)NCCCNCCCCNCCCNC(=O)CCC(=O)NCc1cccnc1`, the minimal inhibitory concentration (MIC) in the test with Staphylococcus aureus, in the test with Pseudomonas aeruginosa [1], in the test on Escherichia coli, in the test with Klebsiella pneumoniae, in the test on Acinetobacter baumannii and in the test on Cryptococcus neoformans was over 39.5 µM each time. Moreover, the MIC in the test with Pseudomonas aeruginosa [2] is 617 µM; in the test on Candida albicans, over 39.5 µM.

Take `O=C(CCC(=O)NCc1ccccn1)NCCCNCCCCCCCCCCNCCCNC(=O)CCC(=O)NCc1ccccn1`: the MIC with Staphylococcus aureus, in the test on Pseudomonas aeruginosa [1], in the test with Escherichia coli, in the test with Klebsiella pneumoniae, with Acinetobacter baumannii and in the test on Cryptococcus neoformans was over 35.8 µM throughout. Besides, the minimal inhibitory concentration (MIC) in the test on Pseudomonas aeruginosa [2] is 559 µM; in the test on Candida albicans, over 35.8 µM.
